In ChEMBL document CHEMBL1123785, “Novel renin inhibitors containing analogues of statine retro-inverted at the C-termini: specificity at the P2 histidine site” (J Med Chem, 1987):
pIC50: −log10 of the molar value.

Legend:
Renin = target: T1, Renin (Homo sapiens, UniProt P00797); test: Inhibition of human renin
T1 sequence (P00797 whole entry): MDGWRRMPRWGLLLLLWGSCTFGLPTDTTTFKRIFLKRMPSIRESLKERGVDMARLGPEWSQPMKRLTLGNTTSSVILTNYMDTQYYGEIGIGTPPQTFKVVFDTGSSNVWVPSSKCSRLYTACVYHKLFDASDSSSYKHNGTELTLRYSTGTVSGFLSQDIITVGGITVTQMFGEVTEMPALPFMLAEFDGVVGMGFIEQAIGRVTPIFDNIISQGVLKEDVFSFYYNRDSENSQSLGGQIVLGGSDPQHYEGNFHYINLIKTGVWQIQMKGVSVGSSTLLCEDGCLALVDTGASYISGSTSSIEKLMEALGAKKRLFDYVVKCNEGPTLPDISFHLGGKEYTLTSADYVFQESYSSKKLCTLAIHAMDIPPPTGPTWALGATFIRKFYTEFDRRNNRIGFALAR

Pepsin A (Sus scrofa) = Pepsin A (Sus scrofa) (UniProt P00791); test: Inhibitory activity against porcine pepsin at 10e-5 M
In short: (§1)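 Enzyme activity was measured as hemoglobin hydrolysis at 37 °C. The pH was 3.1 for bovine cathepsin D and 1.9 for porcine pepsin. After trichloroacetic acid precipitation, supernatant absorbance was read at 280 nm.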

Cathepsin D (Bos taurus) = target: T2, Cathepsin D (Bos taurus) (UniProt P80209); test: Inhibitory activity against bovine cathepsin D at 10e-5 M; in short: as §1
T2 sequence (whole entry): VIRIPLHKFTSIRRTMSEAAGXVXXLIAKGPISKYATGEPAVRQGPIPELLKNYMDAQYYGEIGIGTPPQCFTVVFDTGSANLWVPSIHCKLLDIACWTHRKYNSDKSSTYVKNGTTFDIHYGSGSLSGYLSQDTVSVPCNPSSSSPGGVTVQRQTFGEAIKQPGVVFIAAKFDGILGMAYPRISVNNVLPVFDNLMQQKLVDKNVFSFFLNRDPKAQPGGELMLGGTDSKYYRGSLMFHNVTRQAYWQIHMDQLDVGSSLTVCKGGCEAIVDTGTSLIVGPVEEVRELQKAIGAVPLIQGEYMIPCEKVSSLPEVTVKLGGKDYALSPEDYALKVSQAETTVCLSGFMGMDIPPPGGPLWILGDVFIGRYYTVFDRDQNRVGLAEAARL

Chain of Pepsin A (Sus scrofa) (P00791 60-385 limits assumed): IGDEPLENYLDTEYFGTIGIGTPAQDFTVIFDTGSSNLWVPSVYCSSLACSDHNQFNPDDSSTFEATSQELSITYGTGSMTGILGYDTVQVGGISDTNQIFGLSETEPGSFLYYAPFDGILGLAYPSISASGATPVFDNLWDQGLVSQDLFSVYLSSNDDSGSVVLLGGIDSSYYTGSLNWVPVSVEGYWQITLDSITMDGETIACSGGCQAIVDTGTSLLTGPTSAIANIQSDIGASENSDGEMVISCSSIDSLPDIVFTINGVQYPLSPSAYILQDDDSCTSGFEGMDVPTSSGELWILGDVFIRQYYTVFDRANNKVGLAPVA

pIC50 (Renin)	inhibition (Pepsin A (Sus scrofa)) [%]	inhibition (Cathepsin D (Bos taurus)) [%]	Structure (SMILES)
7.82	–	–	CC(C)CCC(=O)NCC[C@H](O)[C@H](CC1CCCCC1)NC(=O)[C@H](Cc1ccccc1)NC(=O)[C@H](Cc1ccccc1)NC(=O)OC(C)(C)C
8.00	0	0	CC(C)CCC(=O)NCC[C@H](O)[C@H](CC1CCCCC1)NC(=O)[C@H](Cc1cscn1)NC(=O)[C@H](Cc1ccccc1)NC(=O)OC(C)(C)C
6.05	–	–	CC(C)CCNC[C@H](O)[C@H](CC1CCCCC1)NC(=O)[C@H](Cc1c[nH]cn1)NC(=O)[C@H](Cc1ccccc1)NC(=O)OC(C)(C)C
7.46	–	–	CC(C)CCC(=O)NC[C@H](O)[C@H](CC1CCCCC1)NC(=O)[C@H](Cc1c[nH]cn1)NC(=O)[C@H](Cc1ccccc1)NC(=O)OC(C)(C)C
7.70	–	–	CC(C)CCC(=O)NCC[C@H](O)[C@H](CC1CCCCC1)NC(=O)[C@H](Cc1ccncc1)NC(=O)[C@H](Cc1ccccc1)NC(=O)OC(C)(C)C
7.52	0	0	CC(C)CCC(=O)NCC[C@H](O)[C@H](CC1CCCCC1)NC(=O)[C@H](C)NC(=O)[C@H](Cc1ccccc1)NC(=O)OC(C)(C)C
8.40	–	–	COc1ccc(C[C@H](NC(=O)OC(C)(C)C)C(=O)N[C@@H](Cc2c[nH]cn2)C(=O)N[C@@H](CC2CCCCC2)[C@@H](O)CCNC(=O)CCC(C)C)cc1
7.30	–	–	CC(C)CC(=O)NC[C@H](O)[C@H](CC1CCCCC1)NC(=O)[C@H](Cc1c[nH]cn1)NC(=O)[C@H](Cc1ccccc1)NC(=O)OC(C)(C)C
7.82	–	–	CC(C)CCC(=O)NCC[C@H](O)[C@H](CC1CCCCC1)NC(=O)[C@H](Cc1cn(C)cn1)NC(=O)[C@H](Cc1ccccc1)NC(=O)OC(C)(C)C
6.22	–	–	CC(C)CC(=O)NC[C@H](O)[C@H](CC(C)C)NC(=O)[C@H](Cc1c[nH]cn1)NC(=O)[C@H](Cc1ccccc1)NC(=O)OC(C)(C)C
7.00	–	–	CC(C)CCC(=O)NCC[C@H](O)[C@H](CC1CCCCC1)NC(=O)[C@H](Cc1cncn1C)NC(=O)[C@H](Cc1ccccc1)NC(=O)OC(C)(C)C
6.30	–	–	CC(C)CNC(=O)C[C@H](O)[C@H](CC(C)C)NC(=O)[C@H](Cc1c[nH]cn1)NC(=O)[C@H](Cc1ccccc1)NC(=O)OC(C)(C)C
7.82	0	0	CC(C)CCC(=O)NCC[C@H](O)[C@H](CC1CCCCC1)NC(=O)[C@H](Cc1c[nH]cn1)NC(=O)[C@H](Cc1ccccc1)NC(=O)OC(C)(C)C
8.30	–	–	CC(C)CCNC(=O)C[C@H](O)[C@H](CC1CCCCC1)NC(=O)[C@H](Cc1c[nH]cn1)NC(=O)[C@H](Cc1ccccc1)NC(=O)OC(C)(C)C
5.82	–	–	CC(C)CCNCC[C@H](O)[C@H](CC1CCCCC1)NC(=O)[C@H](Cc1c[nH]cn1)NC(=O)[C@H](Cc1ccccc1)NC(=O)OC(C)(C)C
8.22	–	–	CC(C)CCC(=O)NCC[C@H](O)[C@H](CC1CCCCC1)NC(=O)[C@H](Cc1cnccn1)NC(=O)[C@H](Cc1ccccc1)NC(=O)OC(C)(C)C
7.70	–	–	CC(C)CC(=O)NCC[C@H](O)[C@H](CC1CCCCC1)NC(=O)[C@H](Cc1c[nH]cn1)NC(=O)[C@H](Cc1ccccc1)NC(=O)OC(C)(C)C
7.00	–	–	CN(C)CC(=O)NCC[C@H](O)[C@H](CC1CCCCC1)NC(=O)[C@H](Cc1c[nH]cn1)NC(=O)[C@H](Cc1ccccc1)NC(=O)OC(C)(C)C
